pIC50: −log10 of the molar value.
Test system: Trypanosoma congolense
Assay: Trypanocidal activity against bloodstream form of Trypanosoma congolense IL3000 after 72 hrs by CellTiter-Glo reagent-based luminescence assay
Type: functional, organism-based
Settings: IL3000, 72 h
Procedure, shortened: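 BSF parasites maintained daily in HMI-9 medium. Compounds serially diluted 5-fold in HMI-9 from 25 μg/mL to 1.6 ng/mL and incubated with trypanosomes for 72 h. Viability read by luminescence after CellTiter-Glo addition; IC50 calculated from the dilution series. Pentamidine as positive control.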

Compound | pIC50
COc1cc(/C=C/C=O)ccc1O [CONIFERYL ALDEHYDE] | < 4.60
COc1cc([C@@H](O)[C@H](O)COC(=O)CC(C)C)ccc1O | < 4.60
COc1cc([C@@H]2Oc3c(OC)cc(/C=C/C=O)cc3[C@H]2COC(=O)CC(C)C)ccc1O | 5.62
C=C(C=O)[C@H](COC(=O)CC(C)C)C(c1ccc(O)c(OC)c1)c1ccc(O)c(OC)c1 | 5.55
COc1cc(C(=O)[C@@H](COC(=O)CC(C)C)Oc2ccc(/C=C/COC(=O)CC(C)C)cc2OC)ccc1O | 5.02
COc1cc([C@@H]2Oc3c(OC)cc(/C=C/COC(=O)CC(C)C)cc3[C@H]2COC(=O)CC(C)C)ccc1O | 4.87
COc1cc(/C=C/COC(=O)CC(C)C)ccc1O | < 4.60
COc1cc([C@@H]2Oc3c(OC)cc(/C=C/C=O)cc3[C@H]2COC(C)=O)ccc1O | 5.12
COc1cc(/C=C/C(=O)O)ccc1O [FERULATE] | < 4.60
COc1cc(C=O)ccc1O [VANILLIN] | < 4.60
COc1cc(C(=O)[C@@H](COC(=O)CC(C)C)c2cc(C=O)cc(OC)c2O)ccc1O | < 4.60
COc1cc(C(=O)[C@H](O)COC(=O)CC(C)C)ccc1O | < 4.60
COc1cc([C@@H](O)[C@@H](COC(=O)CC(C)C)Oc2ccc(/C=C/COC(=O)CC(C)C)cc2OC)ccc1O | 4.76
COc1cc([C@@H]2Oc3c(OC)cc(C=O)cc3[C@H]2COC(=O)CC(C)C)ccc1O | 4.70
COc1cc([C@@H]2Oc3c(OC)cc(/C=C/COC(C)=O)cc3[C@H]2COC(C)=O)ccc1O | 4.79
COc1cc([C@@H](OC)[C@H](O)COC(=O)CC(C)C)ccc1O | < 4.60
COc1cc([C@@H]2Oc3c(OC)cc(C(=O)O)cc3[C@H]2COC(=O)CC(C)C)ccc1O | < 4.60

From ChEMBL document CHEMBL4480459, “Acylated Lignans Isolated from Brachanthemum gobicum and Their Trypanocidal Activity” (J Nat Prod, 2019)
